Laboratory results from ChEMBL document CHEMBL1165950, “Design and synthesis of new potent anticancer pyrazoles with high FLT3 kinase inhibitory selectivity” (Bioorg Med Chem, 2010).

Legend:
Format in all cases: functional
Conditions in all cases: read-out: Activity
SNB-19 = assay: Cytotoxicity against human SNB19 cells assessed as cell growth at 10 uM
Method in brief: (§1)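 NCI-60 screen: cells grown in RPMI 1640 with 5% FBS and 2 mM L-glutamine, plated at 5000–40,000 cells/well according to doubling time, and preincubated 24 h at 37 °C, 5% CO2. The single 10 µM dose (DMSO stock) was added, then incubated 48 h. Cells were TCA-fixed and stained with 0.4% SRB, read at 515 nm, and growth % calculated against time-zero and control plates.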

NCI-H322M = assay: Cytotoxicity against human NCI-H322M cells assessed as cell growth at 10 uM; method in brief: as §1
LOX IMVI = assay: Cytotoxicity against human LOXIMVI cells assessed as cell growth at 10 uM; method in brief: as §1
SK-MEL-2 = assay: Cytotoxicity against human SK-MEL-2 cells assessed as cell growth at 10 uM; method in brief: as §1
NCI-H522 = assay: Cytotoxicity against human NCI-H522 cells assessed as cell growth at 10 uM; method in brief: as §1
UACC-62 = assay: Cytotoxicity against human UACC62 cells assessed as cell growth at 10 uM; method in brief: as §1
DU-145 = assay: Cytotoxicity against human DU145 cells assessed as cell growth at 10 uM
Method in brief: (§2)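 Single-dose NCI-60 screen at 10 µM. Cells were grown in RPMI 1640 with 5% FBS and 2 mM L-glutamine, then treated for 48 h at 37 °C. Protein was measured by SRB staining with absorbance at 515 nm. Percentage growth was recorded, and inhibition percentage was calculated as 100 minus growth percentage.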

786-0 = assay: Cytotoxicity against human 786-0 cells assessed as cell growth at 10 uM; method in brief: as §2
SK-MEL-5 = assay: Cytotoxicity against human SK-MEL-5 cells assessed as cell growth at 10 uM; method in brief: as §1
MDA-MB-435 = assay: Cytotoxicity against human MDA-MB-435 cells assessed as cell growth at 10 uM; method in brief: as §1
[1] = Cytotoxicity against human Hs 578T cells assessed as cell growth at 10 uM; method in brief: as §2
UO-31 = assay: Cytotoxicity against human UO31 cells assessed as cell growth at 10 uM; method in brief: as §1
MDA-MB-231 = assay: Cytotoxicity against human MDA-MB-231 cells assessed as cell growth at 10 uM; method in brief: as §1
PC-3 = assay: Cytotoxicity against human PC3 cells assessed as cell growth at 10 uM; method in brief: as §1
NCI-H460 = assay: Cytotoxicity against human NCI-H460 cells assessed as cell growth at 10 uM; method in brief: as §1
HCC 2998 = assay: Cytotoxicity against human HCC2998 cells assessed as cell growth at 10 uM; method in brief: as §2
BT-549 = assay: Cytotoxicity against human BT549 cells assessed as cell growth at 10 uM; method in brief: as §2
SNB-75 = assay: Cytotoxicity against human SNB75 cells assessed as cell growth at 10 uM; method in brief: as §1
OVCAR-4 = assay: Cytotoxicity against human OVCAR4 cells assessed as cell growth at 10 uM; method in brief: as §1
TK-10 = assay: Cytotoxicity against human TK10 cells assessed as cell growth at 10 uM; method in brief: as §1
HT-29 = assay: Cytotoxicity against human HT-29 cells assessed as cell growth at 10 uM; method in brief: as §2
OVCAR-3 = assay: Cytotoxicity against human OVCAR-3 cells assessed as cell growth at 10 uM; method in brief: as §1
U-251 = assay: Cytotoxicity against human U251 cells assessed as cell growth at 10 uM; method in brief: as §1
SN12C = assay: Cytotoxicity against human SN12C cells assessed as cell growth at 10 uM; method in brief: as §1
IGROV-1 = assay: Cytotoxicity against human IGROV1 cells assessed as cell growth at 10 uM; method in brief: as §2
MCF7 = assay: Cytotoxicity against human MCF7 cells assessed as cell growth at 10 uM; method in brief: as §1
MOLT-4 = assay: Cytotoxicity against human MOLT4 cells assessed as cell growth at 10 uM; method in brief: as §1
M14 = assay: Cytotoxicity against human M14 cells assessed as cell growth at 10 uM; method in brief: as §1
SK-OV-3 = assay: Cytotoxicity against human SKOV3 cells assessed as cell growth at 10 uM; method in brief: as §1
Malme-3M = assay: Cytotoxicity against human MALME-3M cells assessed as cell growth at 10 uM; method in brief: as §1
HOP-92 = assay: Cytotoxicity against human HOP92 cells assessed as cell growth at 10 uM; method in brief: as §2

In the case of COc1cc(C)cc(-c2nn(CC#N)cc2-c2ccnc(-c3ccc(C(C)=O)cc3)c2)c1, the growth at 10 µM (SNB-19) was 92.2%, the growth at 10 µM (NCI-H322M) was 102% and the growth at 10 µM (LOX IMVI) was 78.1%. For the same molecule, the growth at 10 µM (SK-MEL-2) was 89.1%, the growth at 10 µM (NCI-H522) was 66.6% and the growth at 10 µM (UACC-62) was 64.6%. For the same molecule, the growth at 10 µM (DU-145) was 113%, the growth at 10 µM (786-0) was 93.9% and the growth at 10 µM (SK-MEL-5) was 39.7%. For the same molecule, the growth at 10 µM (MDA-MB-435) was 70%, the growth at 10 µM [1] was 83.8% and the growth at 10 µM (UO-31) was 79.1%. It also gave a growth at 10 µM (MDA-MB-231) of 73.8%, a growth at 10 µM (PC-3) of 82.9% and a growth at 10 µM (NCI-H460) of 106%. It also gave a growth at 10 µM (HCC 2998) of 76.8%, a growth at 10 µM (BT-549) of 93.5% and a growth at 10 µM (SNB-75) of 46.4%. It also gave a growth at 10 µM (OVCAR-4) of 58.6%, a growth at 10 µM (TK-10) of 95.2% and a growth at 10 µM (HT-29) of 79%. It also gave a growth at 10 µM (OVCAR-3) of 108%, a growth at 10 µM (U-251) of 91.8% and a growth at 10 µM (SN12C) of 83.6%. The growth at 10 µM (IGROV-1) was 101%, the growth at 10 µM (MCF7) was 27.6% and the growth at 10 µM (MOLT-4) was 75.8%. For the same molecule, the growth at 10 µM (M14) was 103%, the growth at 10 µM (SK-OV-3) was 89% and the growth at 10 µM (Malme-3M) was 139%. For the same molecule, the growth at 10 µM (HOP-92) was 81.7%.
